Results from different studies.
Each line is one published result; the experiments were not run side by side.
Target: Fibroblast growth factor receptor 4 (FGFR4, Homo sapiens, UniProt P22455)

SMILES	read-out	technique	concentration	remaining binding [%]
c1cnn2ncc(-c3ccnc(N4CCC45COC5)n3)c2c1	binding	–	1 µM	91
CCN1CCN(Cc2ccc(C(=O)Nc3ccc(C)c(Oc4ccc5c(c4)CC(=O)N5)c3)cc2C(F)(F)F)CC1	binding	competition with immobilised ligand	1 µM	100
CN(C)c1nccc(-c2cnn3ncccc23)n1	binding	–	1 µM	100
Nc1ncc2c(n1)-c1c([nH]c3ccc(C#CC4CC4)cc13)CCCC2	binding	competition with immobilised ligand	1 µM	98
F[C@@H]1CCN(c2nccc(-c3cnn4ncccc34)n2)C1	binding	–	1 µM	100
O=C(Nc1c[nH]nc1C(=O)NC1CCNCC1)c1cc(F)cc(F)c1	binding	competition with immobilised ligand	1 µM	100
CCc1ccccc1C(=O)Nc1n[nH]c2c(C)c(F)c(C3C(C#N)=C(C)N(C)C(C)=C3C#N)cc12	cell-free assay	competition with immobilised ligand	1 µM	100
CNC(=O)[C@@H]1CC[C@@H](n2c(-c3ccc4cnccc4c3)nc3ccc(C(=O)NCc4cccc(C(N)=O)c4)cc32)C1	binding	competition with immobilised ligand	1 µM	100
O=C(Nc1ccc(Oc2ccc(F)cc2)cc1)N1CCc2ncccc2[C@H]1c1ccc(F)cc1	cell-free assay	competition with immobilised ligand	1 µM	95
O=C(NCCCN1CCOCC1)c1ccc(Nc2nccc(-c3cc4ccccc4s3)n2)cc1	binding	competition with immobilised ligand	1 µM	91
N[C@@H]1CCN(c2nccc(-c3cnn4ncccc34)n2)C1	binding	–	1 µM	96
O=C(NS(=O)(=O)c1ccc(NCC2CCOCC2)c([N+](=O)[O-])c1)c1ccc(N2CCN(Cc3ccc(C(F)(F)F)cc3-c3ccc(Cl)cc3)CC2)cc1Oc1cnc2[nH]ccc2c1	cell-free assay	competition with immobilised ligand	1 µM	96
C[C@@H]1CCN(c2nccc(-c3cnn4ncccc34)n2)C1	binding	–	1 µM	100
O=C(c1ccc(Nc2ncc(Cl)c(-c3cc4ccccc4s3)n2)cc1)N1CCC(N2CCCC2)CC1	binding	competition with immobilised ligand	1 µM	77
CN([C@@H]1CCc2c(CC(=O)O)c3cc(S(C)(=O)=O)ccc3n2C1)S(=O)(=O)c1ccc(F)cc1	cell-free assay	competition with immobilised ligand	1 µM	99
O=C(c1ccc(Nc2nccc(-c3cc4ccccc4s3)n2)cc1)N1CCC(N2CCCC2)CC1	binding	competition with immobilised ligand	1 µM	99
C[C@H](c1ccc(F)cc1)N(Cc1cccc(C(=O)O)c1)C(=O)c1cnc2ccccc2c1	cell-free assay	competition with immobilised ligand	1 µM	91
C[C@@H](c1ccc(-n2cnc3c(N)ncnc32)cc1)N1CCc2nn(C)c(Cc3ccccc3)c2C1=O	binding	competition with immobilised ligand	0.1 µM	97
CS(=O)(=O)c1cc(C2(NC(=O)c3cncc4c3cnn4-c3ccc(F)cc3)CC2)ccn1	cell-free assay	competition with immobilised ligand	1 µM	74
COc1cnc(Nc2cccc(S(N)(=O)=O)c2)nc1N1CCN(c2ccccc2)CC1	binding	competition with immobilised ligand	1 µM	98
CN(C)c1ncc(F)c(-c2cnn3ncccc23)n1	binding	–	1 µM	100
C[C@@H]1CN(c2cc(-c3nn(C)c4ccc(OC5(C)CC5)cc34)ncn2)C[C@H](C)O1	cell-free assay	competition with immobilised ligand	1 µM	100
